System: Fibroblast
Test: Multiplex assay against human fibroblast
Type: toxicity, cell-based
How it was run: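 Imaging took place on a CQ1 microscope at 37°C and 5% CO2 once compound had been added to live cells stained at seeding with Hoechst33342, BioTracker Green Microtubule Cytoskeleton Dye, MitoTracker Red and Annexin V Alexa Fluor 680. CellPathfinder machine-learning gating classed cells as Hoechst high-intensity objects or normal cells, classed normal cells as having healthy, pyknosed or fragmented nuclei, and classed pyknosed cells as mitotic or apoptotic. Tubulin, mitochondrial-mass and membrane-permeability phenotypes are per cents of the healthy-nucleus cells.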

[1] = 12 h, 1 µM, compound concentration 1 uM, replicate 1
[2] = 12 h, 1 µM, compound concentration 1 uM, replicate 2
[3] = 12 h, 10 µM, compound concentration 10 uM, replicate 1
[4] = 12 h, 10 µM, compound concentration 10 uM, replicate 2
[5] = 24 h, 1 µM, compound concentration 1 uM, replicate 1
[6] = 24 h, 1 µM, compound concentration 1 uM, replicate 2
[7] = 24 h, 10 µM, compound concentration 10 uM, replicate 1
[8] = 24 h, 10 µM, compound concentration 10 uM, replicate 2
[9] = 48 h, 1 µM, compound concentration 1 uM, replicate 1
[10] = 48 h, 1 µM, compound concentration 1 uM, replicate 2
[11] = 48 h, 10 µM, compound concentration 10 uM, replicate 1
[12] = 48 h, 10 µM, compound concentration 10 uM, replicate 2

CC(C)CC(=O)Nc1[nH]nc2c1CN(C(=O)C1CCN(C)CC1)C2(C)C [PHA-793887]
Population Apoptotic (%) [1]: 81%
Population Fragmented Nuclei (%) [1]: 21%
Population Healthy Nuclei (%) [1]: 60%
Population Hoechst High Intensity Objects (%) [1]: 11%
Population Membrane Permeable-Phenotype (%) [1]: 4%
Population Mitochondria Different-Phenotype (%) [1]: 3%
Population Mitotic Cells (%) [1]: 18%
Population Normal (%) [1]: 88%
Population Pyknosed Nuclei (%) [1]: 18%
Population Tubulin-Different-Phenotype (%) [1]: 4%
Total Cell Count [1]: 233
Population Apoptotic (%) [2]: 50%
Population Fragmented Nuclei (%) [2]: 48%
Population Healthy Nuclei (%) [2]: 31%
Population Hoechst High Intensity Objects (%) [2]: 46%
Population Membrane Permeable-Phenotype (%) [2]: 22%
Population Mitochondria Different-Phenotype (%) [2]: 44%
Population Mitotic Cells (%) [2]: 50%
Population Normal (%) [2]: 53%
Population Pyknosed Nuclei (%) [2]: 20%
Population Tubulin-Different-Phenotype (%) [2]: 22%
Total Cell Count [2]: 54
Population Apoptotic (%) [3]: 73%
Population Fragmented Nuclei (%) [3]: 23%
Population Healthy Nuclei (%) [3]: 66%
Population Hoechst High Intensity Objects (%) [3]: 12%
Population Membrane Permeable-Phenotype (%) [3]: 4%
Population Mitochondria Different-Phenotype (%) [3]: 7%
Population Mitotic Cells (%) [3]: 26%
Population Normal (%) [3]: 87%
Population Pyknosed Nuclei (%) [3]: 10%
Population Tubulin-Different-Phenotype (%) [3]: 4%
Total Cell Count [3]: 277
Population Apoptotic (%) [4]: 33%
Population Fragmented Nuclei (%) [4]: 68%
Population Healthy Nuclei (%) [4]: 24%
Population Hoechst High Intensity Objects (%) [4]: 33%
Population Membrane Permeable-Phenotype (%) [4]: 20%
Population Mitochondria Different-Phenotype (%) [4]: 40%
Population Mitotic Cells (%) [4]: 66%
Population Normal (%) [4]: 66%
Population Pyknosed Nuclei (%) [4]: 7%
Population Tubulin-Different-Phenotype (%) [4]: 30%
Total Cell Count [4]: 62
Population Apoptotic (%) [5]: 71%
Population Fragmented Nuclei (%) [5]: 20%
Population Healthy Nuclei (%) [5]: 65%
Population Hoechst High Intensity Objects (%) [5]: 13%
Population Membrane Permeable-Phenotype (%) [5]: 6%
Population Mitochondria Different-Phenotype (%) [5]: 1%
Population Mitotic Cells (%) [5]: 28%
Population Normal (%) [5]: 86%
Population Tubulin-Different-Phenotype (%) [5]: 3%
Total Cell Count [5]: 225
Population Apoptotic (%) [6]: 66%
Population Fragmented Nuclei (%) [6]: 57%
Population Healthy Nuclei (%) [6]: 28%
Population Hoechst High Intensity Objects (%) [6]: 37%
Population Membrane Permeable-Phenotype (%) [6]: 16%
Population Mitochondria Different-Phenotype (%) [6]: 25%
Population Mitotic Cells (%) [6]: 33%
Population Normal (%) [6]: 62%
Population Pyknosed Nuclei (%) [6]: 14%
Population Tubulin-Different-Phenotype (%) [6]: 16%
Total Cell Count [6]: 67
Population Apoptotic (%) [7]: 61%
Population Fragmented Nuclei (%) [7]: 23%
Population Healthy Nuclei (%) [7]: 64%
Population Hoechst High Intensity Objects (%) [7]: 11%
Population Membrane Permeable-Phenotype (%) [7]: 3%
Population Mitochondria Different-Phenotype (%) [7]: 6%
Population Mitotic Cells (%) [7]: 38%
Population Normal (%) [7]: 88%
Population Pyknosed Nuclei (%) [7]: 12%
Population Tubulin-Different-Phenotype (%) [7]: 6%
Total Cell Count [7]: 284
Population Apoptotic (%) [8]: 100%
Population Fragmented Nuclei (%) [8]: 72%
Population Healthy Nuclei (%) [8]: 20%
Population Hoechst High Intensity Objects (%) [8]: 32%
Population Membrane Permeable-Phenotype (%) [8]: 0%
Population Mitochondria Different-Phenotype (%) [8]: 11%
Population Mitotic Cells (%) [8]: 0%
Population Normal (%) [8]: 67%
Population Pyknosed Nuclei (%) [8]: 6%
Population Tubulin-Different-Phenotype (%) [8]: 22%
Total Cell Count [8]: 64

Cc1ccc(C)c(Oc2ccncc2C(=O)N2CCN(C3CC3)c3ccccc32)c1
Population Apoptotic (%) [1]: 75%
Population Fragmented Nuclei (%) [1]: 20%
Population Healthy Nuclei (%) [1]: 58%
Population Hoechst High Intensity Objects (%) [1]: 13%
Population Normal (%) [1]: 86%
Total Cell Count [1]: 90
Population Apoptotic (%) [2]: 66%
Population Healthy Nuclei (%) [2]: 75%
Population Hoechst High Intensity Objects (%) [2]: 10%
Population Normal (%) [2]: 89%
Total Cell Count [2]: 73
Population Apoptotic (%) [3]: 59%
Population Fragmented Nuclei (%) [3]: 27%
Population Healthy Nuclei (%) [3]: 43%
Population Hoechst High Intensity Objects (%) [3]: 10%
Population Normal (%) [3]: 89%
Total Cell Count [3]: 178
Population Apoptotic (%) [4]: 33%
Population Fragmented Nuclei (%) [4]: 6%
Population Healthy Nuclei (%) [4]: 72%
Population Hoechst High Intensity Objects (%) [4]: 3%
Population Normal (%) [4]: 96%
Total Cell Count [4]: 59
Population Apoptotic (%) [5]: 52%
Population Fragmented Nuclei (%) [5]: 19%
Population Healthy Nuclei (%) [5]: 56%
Population Hoechst High Intensity Objects (%) [5]: 19%
Population Normal (%) [5]: 80%
Total Cell Count [5]: 88
Population Apoptotic (%) [6]: 42%
Population Fragmented Nuclei (%) [6]: 27%
Population Healthy Nuclei (%) [6]: 60%
Population Hoechst High Intensity Objects (%) [6]: 6%
Population Normal (%) [6]: 93%
Total Cell Count [6]: 71
Population Apoptotic (%) [7]: 55%
Population Fragmented Nuclei (%) [7]: 26%
Population Healthy Nuclei (%) [7]: 51%
Population Hoechst High Intensity Objects (%) [7]: 6%
Population Normal (%) [7]: 93%
Total Cell Count [7]: 189
Population Apoptotic (%) [8]: 53%
Population Healthy Nuclei (%) [8]: 66%
Population Hoechst High Intensity Objects (%) [8]: 7%
Population Normal (%) [8]: 92%
Total Cell Count [8]: 65
Population Apoptotic (%) [9]: 80%
Population Fragmented Nuclei (%) [9]: 23%
Population Healthy Nuclei (%) [9]: 57%
Population Hoechst High Intensity Objects (%) [9]: 11%
Population Normal (%) [9]: 88%
Total Cell Count [9]: 87
Population Apoptotic (%) [10]: 50%
Population Fragmented Nuclei (%) [10]: 24%
Population Healthy Nuclei (%) [10]: 72%
Population Normal (%) [10]: 84%
Total Cell Count [10]: 91
Population Apoptotic (%) [11]: 66%
Population Fragmented Nuclei (%) [11]: 40%
Population Healthy Nuclei (%) [11]: 52%
Population Hoechst High Intensity Objects (%) [11]: 9%
Population Normal (%) [11]: 91%
Total Cell Count [11]: 211
Population Apoptotic (%) [12]: 25%
Population Fragmented Nuclei (%) [12]: 42%
Population Healthy Nuclei (%) [12]: 54%
Population Hoechst High Intensity Objects (%) [12]: 7%
Population Normal (%) [12]: 92%
Total Cell Count [12]: 159

From ChEMBL document CHEMBL4689842, “EUbOPEN Chemogenomics Library wave 1” (2021)
